Measurements taken from ChEMBL document CHEMBL1156745, “Exploration of O-spiroketal C-arylglucosides as novel and selective renal sodium-dependent glucose co-transporter 2 (SGLT2) inhibitors” (Bioorg Med Chem Lett, 2009).

Columns and labels:
[1] = biological target: T1, Sodium/glucose cotransporter 2 (Homo sapiens, UniProt P31639); assay: Inhibition of human SGLT2 transfected in HEK293.ETN cells assessed as AMG uptake after 1.5 hrs by scintillation counting; type: cell-based
T1 sequence (P31639 whole entry): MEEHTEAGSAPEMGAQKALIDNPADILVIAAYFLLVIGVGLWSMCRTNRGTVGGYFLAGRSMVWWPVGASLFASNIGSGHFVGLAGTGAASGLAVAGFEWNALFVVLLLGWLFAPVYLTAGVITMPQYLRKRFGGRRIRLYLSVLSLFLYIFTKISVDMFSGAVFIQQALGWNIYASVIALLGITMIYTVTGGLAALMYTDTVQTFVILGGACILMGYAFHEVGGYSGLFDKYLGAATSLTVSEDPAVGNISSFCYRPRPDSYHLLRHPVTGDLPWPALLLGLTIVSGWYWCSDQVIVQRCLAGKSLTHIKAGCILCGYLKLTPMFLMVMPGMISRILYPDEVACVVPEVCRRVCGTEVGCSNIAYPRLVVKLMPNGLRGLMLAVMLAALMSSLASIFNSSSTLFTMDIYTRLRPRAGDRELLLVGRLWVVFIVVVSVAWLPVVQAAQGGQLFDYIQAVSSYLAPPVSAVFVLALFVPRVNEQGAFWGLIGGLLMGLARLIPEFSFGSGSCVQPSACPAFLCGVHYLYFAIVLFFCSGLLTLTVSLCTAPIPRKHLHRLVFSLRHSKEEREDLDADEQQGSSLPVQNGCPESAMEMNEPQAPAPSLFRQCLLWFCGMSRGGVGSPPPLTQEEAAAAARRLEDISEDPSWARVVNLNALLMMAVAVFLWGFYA
How it was run: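 Full-length human SGLT2 in pEAK15, stably expressed in HEK293.ETN (puromycin-selected clones). Cells plated 1 × 10⁵/well in DMEM/10% FBS, 48 h, 37 °C. Compound plus 40 µCi/mL [¹⁴C]AMG in sodium or sodium-free Tris/Hepes buffer pH 7.2, 1.5 h at 37 °C with shaking. Washed, uptake read by scintillation counting. Eight concentrations in triplicate. Sodium-free value subtracted from sodium value.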

[2] = biological target: T2, Sodium/glucose cotransporter 1 (Homo sapiens, UniProt P13866); assay: Inhibition of human SGLT1 transfected in COS-7 cells assessed as AMG uptake after 2 hrs by scintillation counting; type: cell-based
T2 sequence (P13866 whole entry): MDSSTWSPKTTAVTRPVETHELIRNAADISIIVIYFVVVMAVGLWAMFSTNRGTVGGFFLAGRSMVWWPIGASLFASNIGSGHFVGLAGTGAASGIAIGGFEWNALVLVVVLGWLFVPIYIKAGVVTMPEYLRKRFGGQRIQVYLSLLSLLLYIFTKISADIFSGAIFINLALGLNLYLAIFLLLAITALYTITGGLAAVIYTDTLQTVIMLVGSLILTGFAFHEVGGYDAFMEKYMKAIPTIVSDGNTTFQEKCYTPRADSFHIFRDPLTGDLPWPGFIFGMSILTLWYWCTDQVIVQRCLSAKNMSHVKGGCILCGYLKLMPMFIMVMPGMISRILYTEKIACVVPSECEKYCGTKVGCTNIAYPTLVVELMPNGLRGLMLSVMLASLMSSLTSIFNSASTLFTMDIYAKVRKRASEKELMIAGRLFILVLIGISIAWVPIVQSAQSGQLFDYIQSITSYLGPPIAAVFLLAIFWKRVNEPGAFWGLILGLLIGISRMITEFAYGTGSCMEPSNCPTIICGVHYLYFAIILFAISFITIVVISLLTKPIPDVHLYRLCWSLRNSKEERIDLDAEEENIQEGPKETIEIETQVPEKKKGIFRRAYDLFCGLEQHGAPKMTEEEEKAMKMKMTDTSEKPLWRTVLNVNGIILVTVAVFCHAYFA
How it was run: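 Transient transfection of human SGLT1 plasmid into COS-7 cells, which were cryopreserved until use. Seeded at 1 × 10⁵ cells/well in DMEM + 10% FBS, 48 h at 37 °C, 5% CO₂. Exposed to inhibitor with 40 µCi/mL [¹⁴C]AMG in Na⁺ or Na⁺-free Tris/Hepes buffer pH 7.2 for 2 h at 37 °C, shaking. Eight concentrations, triplicate. Na⁺-dependent uptake taken as Na⁺ minus Na⁺-free signal.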

[3] = test system: Mus musculus; assay: Toxicity in CD1 mouse assessed as induction of severe diarrhea at 25 mg/kg, po after 6 hrs; type: organism-based; parameters: dose 25 mg/kg, route oral; settings: in vivo
How it was run: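 CD1 mice given a single oral dose of 25 mg/kg. Watched for diarrhea at 6 h.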

| Compound | IC50 [1] [nM] | IC50 [2] [nM] | Activity [3] |
| --- | --- | --- | --- |
| CCc1ccc(Cc2cc3c(cc2Cl)CO[C@]32O[C@H](CN=[N+]=[N-])[C@@H](O)[C@H](O)[C@H]2O)cc1 | 10 | 1000 | – |
| Cc1cccc(Cc2cc3c(cc2Cl)CO[C@]32O[C@H](CO)[C@@H](O)[C@H](O)[C@H]2O)c1F | 0.8 | 1500 | – |
| Cc1cc(F)ccc1Cc1cc2c(cc1Cl)CO[C@]21O[C@H](CO)[C@@H](O)[C@H](O)[C@H]1O | 100 | 1000 | – |
| OC[C@H]1O[C@]2(OCc3cc(Cl)c(Cc4ccc(OC(F)(F)F)cc4)cc32)[C@H](O)[C@@H](O)[C@@H]1O | 0.3 | 3100 | – |
| CCOc1ccc(Cc2cc3c(cc2Cl)CO[C@]32O[C@H](CO)[C@@H](O)[C@H](O)[C@H]2O)cc1 | 6.5 | 1300 | – |
| CCOc1ccc(Cc2cc3c(cc2Cl)CO[C@]32O[C@H](CO)[C@@H](O)[C@H](O)[C@H]2O)cc1Cl | 68 | 10500 | – |
| CCc1ccc(Cc2cc3c(cc2Cl)CO[C@]32O[C@H](COCC(F)(F)F)[C@@H](O)[C@H](O)[C@H]2O)cc1 | 70 | 14000 | – |
| CCOc1cc(F)ccc1Cc1cc2c(cc1Cl)CO[C@]21O[C@H](CO)[C@@H](O)[C@H](O)[C@H]1O | 1000 | 10000 | – |
| CCc1ccc(C2(c3cc4c(cc3Cl)CO[C@]43O[C@H](CO)[C@@H](O)[C@H](O)[C@H]3O)CC2)cc1 | 1.3 | 6000 | – |
| CCc1ccc(Cc2cc3c(cc2Cl)CO[C@]32O[C@H](CN)[C@@H](O)[C@H](O)[C@H]2O)cc1 | 100 | > 100000 | – |
| COc1c(C)cccc1Cc1cc2c(cc1Cl)CO[C@]21O[C@H](CO)[C@@H](O)[C@H](O)[C@H]1O | 10 | 1000 | – |
| CCc1ccc(C(=O)c2cc3c(cc2Cl)CO[C@]32O[C@H](CO)[C@@H](O)[C@H](O)[C@H]2O)cc1 | 22 | 43000 | – |
| CCc1ccc(C(F)(F)c2cc3c(cc2Cl)CO[C@]32O[C@H](CO)[C@@H](O)[C@H](O)[C@H]2O)cc1 | 7 | 1600 | – |
| CC(C)c1ccc(Cc2cc3c(cc2Cl)CO[C@]32O[C@H](CO)[C@@H](O)[C@H](O)[C@H]2O)cc1 | 7.1 | 2500 | – |
| CCOc1ccc(Cc2ccc3c(c2)[C@]2(OC3)O[C@H](CO)[C@@H](O)[C@H](O)[C@H]2O)cc1 | – | 10000 | – |
| CCc1ccc(Cc2cc3c(cc2F)CO[C@]32O[C@H](CO)[C@@H](O)[C@H](O)[C@H]2O)cc1 | 8.6 | 5300 | – |
| CCc1ccc(Cc2cccc3c2CO[C@]32O[C@H](CO)[C@@H](O)[C@H](O)[C@H]2O)cc1 | > 1000 | – | – |
| CCc1ccc(Cc2cc3c(cc2Cl)CO[C@]32O[C@H](CO)[C@@H](O)[C@H](O)[C@H]2O)cc1 | 6.6 | 600 | Toxic |
| CCOc1ccc(Cc2cc3c(cc2Cl)CO[C@]32O[C@H](CO)[C@@H](O)[C@H](O)[C@H]2O)c(C)c1 | > 1000 | 1000 | – |
| CC(C)(C)c1ccc(Cc2cc3c(cc2Cl)CO[C@]32O[C@H](CO)[C@@H](O)[C@H](O)[C@H]2O)cc1 | 13 | 9700 | – |
| COc1ccc(Cc2cc3c(cc2Cl)CO[C@]32O[C@H](CO)[C@@H](O)[C@H](O)[C@H]2O)cc1 | 2.5 | 200 | – |
| CCc1ccc(Cc2cc3c(cc2Cl)CO[C@]32O[C@H](COC)[C@@H](O)[C@H](O)[C@H]2O)cc1 | 5.8 | 2700 | – |
| CCOc1ccc(Cc2cc3c(cc2Cl)CO[C@]32O[C@H](CO)[C@@H](O)[C@H](O)[C@H]2O)c(Cl)c1 | > 1000 | 10000 | – |
| COc1ccc(Cc2cc3c(cc2Cl)CO[C@]32O[C@H](CO)[C@@H](O)[C@H](O)[C@H]2O)c(C)c1 | > 1000 | 10000 | – |
